Compounds with a hit are over-represented: about 0.72% of the library has one in this group of screens.
mIAP block – inhibitors of mouse IAP, primary screen, biochemical, luminescence, uHTS | inhibition, % at 10 µM | purified mouse IAP, CDP-Star luminescence, 30 min | 330,000 tested, 0.2% active;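 active = inhibition of at least 40% at 10 µM in the primary screen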
bIAP inh – bovine intestinal alkaline phosphatase inhibitors, primary screen, selectivity assay for TNAP inhibitor project, biochemical, bovine IAP, CDP-star luminescence; inhibition, % at 20 µM; AID 1019, 2008; alkaline phosphatase, intestinal [Bos taurus]; purified bovine IAP, 30 min; 190,000 tested, under 10 active;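 active = over 50% inhibition of intestinal alkaline phosphatase at 20 µM in the single-dose screen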
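System: purified bovine intestinal alkaline phosphatase (IAP) enzyme; Input: IAP diluted 1/65,000,000 in the well; Measured by: CDP-star luminescence signal; Compound dosing: 20 µM single dose; Incubation: 30 min reaction at room temperature.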
hIAP act – human IAP activators, primary screen, biochemical, luminescence, uHTS | purified human IAP, CDP-Star luminescence, 30 min; hits give high values; 1 = vehicle-only enzyme, 0 = enzyme-free background | activation factor at 10 µM | 330,000 tested, 0.16% active | AID 2524, 2010;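 active = activation factor of the enzyme at least 2-fold when tested at 20 µM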
Target sequence (P09923 whole entry, looked up): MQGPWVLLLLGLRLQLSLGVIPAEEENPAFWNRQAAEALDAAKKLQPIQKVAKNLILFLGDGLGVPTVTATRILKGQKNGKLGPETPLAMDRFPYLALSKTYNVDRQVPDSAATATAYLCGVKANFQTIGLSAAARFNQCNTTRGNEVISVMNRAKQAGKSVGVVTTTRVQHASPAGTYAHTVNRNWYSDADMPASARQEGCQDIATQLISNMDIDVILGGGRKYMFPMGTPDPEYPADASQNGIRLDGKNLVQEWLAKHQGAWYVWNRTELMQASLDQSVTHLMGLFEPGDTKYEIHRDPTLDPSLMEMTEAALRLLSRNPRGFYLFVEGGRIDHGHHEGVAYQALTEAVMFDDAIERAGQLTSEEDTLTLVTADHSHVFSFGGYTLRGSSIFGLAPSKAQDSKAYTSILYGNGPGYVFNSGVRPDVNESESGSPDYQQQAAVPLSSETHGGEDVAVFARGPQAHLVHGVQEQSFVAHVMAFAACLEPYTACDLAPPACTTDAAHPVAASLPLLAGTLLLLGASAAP
bIAP activator – bovine intestinal alkaline phosphatase activators, primary screen, biochemical, bovine IAP, CDP-star luminescence; purified bovine IAP, 30 min; hits give high values; fold of DMSO-control signal, blank-subtracted; 200,000 tested, 0.17% active; alkaline phosphatase, intestinal [Bos taurus]; activation factor at 20 µM;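 active = activation factor of 2 or more at 20 µM, a signal rise over negative controls twice the positive control's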
hIAP inh – human IAP inhibitors, primary screen, biochemical, luminescence, uHTS. Intestinal-type alkaline phosphatase (Homo sapiens), P09923. purified IAP, CDP-Star luminescence, 30 min. inhibition, % at 10 µM. 330,000 tested, 0.12% active;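 active = inhibition reaching a set limit with compound at 10 µM in the primary screen, cut at about 35% in these data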
mIAP act – activators of mouse IAP, primary screen, biochemical, luminescence, uHTS; intestinal alkaline phosphatase [Mus musculus]; muIAP, CDP-Star luminescence, 30 min; hits give high values; 1 = vehicle-only enzyme signal, 0 = enzyme-free wells; activation factor at 10 µM; 330,000 tested, 0.24% active; AID 2805, 2010;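 active = activation factor of at least 2 at 20 µM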
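System: mouse IAP enzyme. Reagent: CDP-Star chemiluminescent phosphatase substrate. Benchmarks: DMSO wells, no-enzyme wells. Times: 30 min enzyme-substrate-compound incubation at room temperature. Detection: luminescence from enzymatic CDP-Star hydrolysis. Doses: test compounds delivered from DMSO solution.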
Of the large screens only hits and unclear results are named; the others gave an inactive call.

CCS(=O)(=O)N1CCC(C(=O)Nc2cccc(F)c2)CC1	none (no result: bIAP inh, bIAP activator)
Cc1cc(C)n(C(=O)CCC(=O)NCc2ccccc2)n1	mIAP block 56
C=CCN1C(=O)/C(=C/c2ccc(-c3ccc(F)cc3)o2)SC1=S	hIAP inh 37 (no result: bIAP inh, bIAP activator)
COc1ccccc1NC(=O)C(=O)Nc1ccc2c(c1)N(C(=O)C1CC1)CCC2	none (no result: bIAP inh, bIAP activator)
O=C(CN1CCN(C(=O)c2ccco2)CC1)Nc1ccccc1	none (no result: bIAP inh, bIAP activator)
CC(C)(C)OC(=O)[C@H](Cc1ccccc1)NC(=O)c1nc[nH]c1C(=O)N1CCN(C(=O)OC(C)(C)C)CC1	mIAP block 41 (no result: bIAP inh, bIAP activator)
O=C(NC1CCN(C(=O)Nc2cccc(Cl)c2)CC1)c1ccccc1	none (no result: bIAP inh, bIAP activator)
CC(C)(C)OC(=O)N1CCN(C(=O)c2[nH]cnc2C(=O)N[C@@H](Cc2ccccc2)C(=O)OCc2ccccc2)CC1	none (no result: bIAP inh, bIAP activator)
Cc1ccc(NC(=S)NCCC(c2ccccc2)c2ccccc2)c(C)c1	mIAP act 4.1
COCC(C)NS(=O)(=O)c1ccc(C(=O)NC(Cc2ccccc2)c2ccccc2)cc1 (stereo not given)	mIAP act 2.06 (no result: bIAP inh, bIAP activator)
CCOc1ccccc1NC(=O)c1cccc(NC(=O)CC(c2ccccc2)c2ccccc2)c1	mIAP act 2.02
CC1CN(C2CCN(C(=O)COc3ccc(Cl)cc3)CC2)CC(C)O1 (stereo not given)	none
Cc1ccc(NC(=O)N/C=C/c2ccccc2)cc1	mIAP act 2.2
COC(=O)c1ccc2c(c1)C(C)(C)C(/C=C/c1ccc(O)cc1)=[N+]2C	hIAP inh 49.7 (no result: bIAP inh)
CC1Cc2ccccc2N1C(=O)CSc1nnc(Cc2ccccc2)n1CCc1ccccc1 (stereo not given)	bIAP activator 5.4 (no result: mIAP block, hIAP act, hIAP inh, mIAP act)
O=C(NC(=S)Nc1ccccc1N1CCOCC1)c1ccc(-c2cc(Cl)ccc2Cl)o1	bIAP activator 3.9
COC(=O)C1=C(CS(=O)(=O)c2ccccc2)NC(=O)NC1c1ccccc1 (stereo not given)	none (no result: bIAP inh, bIAP activator)
CC(=O)c1ccc(OCc2ccc(C(=O)c3ccccc3)cc2)cc1	none
COC(=O)c1ccc(NC(=S)NC2CCCCC2C)cc1 (stereo not given)	mIAP act 2.6
CC(C)NC(=O)N(C)C[C@H]1Oc2ccc(NC(=O)Nc3ccc(C(F)(F)F)cc3)cc2C(=O)N([C@H](C)CO)C[C@@H]1C	mIAP act 2.4 (no result: bIAP inh, bIAP activator)
O=C(Nc1cccc(Cl)c1)Nc1cc(S(=O)(=O)N2CCOCC2)ccc1N1CCCC1	mIAP act 3.72
S=C(NCc1cccs1)Nc1cc(Cl)cc(Cl)c1	mIAP act 4 (no result: bIAP inh, bIAP activator)
COc1ccc(NC(=O)N/C=C/c2ccc(Cl)cc2)cc1	none
Cc1ccc(NC(=O)Nc2ccccc2F)cc1S(=O)(=O)N1CCOCC1	mIAP act 2.58 (no result: bIAP inh, bIAP activator)
O=C(COC(=O)COc1ccc(Cl)cc1)NC1CCCC1	none (no result: bIAP inh, bIAP activator)
Cc1cc(C)cc(C(=O)Nc2ccc(N3CCCC3)cc2)c1	none
C=CCNC(=O)/C=C/c1c(F)cccc1Cl	bIAP activator 2.7
CC(C)(C)NC(=O)C(c1ccc(F)cc1)N(Cc1ccccc1Cl)C(=O)c1ccn[nH]1 (stereo not given)	bIAP activator 2.1
CCOC(=O)C1CCCN(CC(=O)Nc2nccs2)C1 (stereo not given)	none (no result: bIAP inh, bIAP activator)
CC1CCN(c2c(NCC3CCC(C(=O)NCCCc4ccccc4)CC3)c(=O)c2=O)CC1 (stereo not given)	none (no result: bIAP inh, bIAP activator)
Cc1ccc(NC(=S)NC2CC3CCC(C2)N3Cc2ccco2)cc1C (stereo not given)	none
Cc1cc(OCCCCn2ccnc2)cc(C)c1Cl	bIAP activator 16.1
C[C@H](CO)N1C[C@H](C)[C@@H](CN(C)S(=O)(=O)c2ccccc2)Oc2ccc(NC(=O)Nc3ccc4c(c3)OCO4)cc2C1=O	mIAP act 2.6 (no result: bIAP inh, bIAP activator)
COc1cc(/C=N/N=C2/C(=O)Nc3ccccc32)ccc1O	none
Cc1ccc(Cl)cc1-n1ncc2c(NNC(=O)c3ccco3)ncnc21	hIAP act 2.4
Cc1ccc(NC(=O)N/C=C/c2ccc(Cl)cc2)cc1	mIAP act 2.3 (no result: bIAP inh)
CCCCOCCCNC(=S)Nc1ccc(S(=O)(=O)N2CCOCC2)cc1	none (no result: bIAP inh, bIAP activator)
CCCCOc1ccc(CSCCNC(=S)Nc2ccccc2)cc1	none
O=C(CNCc1cccs1)Nc1ccc(OC(F)(F)F)cc1	none (no result: bIAP inh, bIAP activator)
Fc1cccc(NC(=S)NCc2ccccc2Cl)c1	mIAP act 3.03 (no result: bIAP inh, bIAP activator)
N#Cc1cc(Oc2ccc3ccccc3c2)c(-n2nnc3ccccc32)cc1C#N	none
Cc1cccc(C(C)C)c1NC(=O)COC(=O)Cc1ccsc1	bIAP activator 4.1
NC1=NC(=O)C(Cc2ccc(Br)cc2)S1 (stereo not given)	none (no result: bIAP inh, bIAP activator)
Cc1ccc(S(=O)(=O)NC(Cc2ccccc2)C(=O)O)cc1C (stereo not given)	none (no result: bIAP inh, bIAP activator)
C[C@H](CO)N1C[C@H](C)[C@H](CN(C)S(=O)(=O)c2cccs2)Oc2ccc(NC(=O)Nc3ccc4c(c3)OCO4)cc2CC1=O	mIAP act 2.3 (no result: bIAP inh, bIAP activator)
COc1ccccc1NS(=O)(=O)c1cc([N+](=O)[O-])ccc1N/N=C/c1c[nH]c2ccccc12	none
Cc1ccccc1CSCC(=O)NCc1ccco1	bIAP activator 2.2
CC1=C(/C=C/C(C)=N\NC(=O)c2ccncc2)C(C)(C)CCC1	none
O=C(CSc1nnc(CCc2nc3ccccc3[nH]2)n1-c1ccccc1)NCc1ccccc1	none
COCCn1nnnc1C(C(C)C)N1CCSCC1 (stereo not given)	none
O=C(Nc1nc2ccccc2s1)c1cnccn1	none
C=CCNS(=O)(=O)c1ccc(OCC(=O)OC)cc1	none
CCC(C)(C)NC(=O)C(c1cccs1)N(C(=O)c1ccn[nH]1)c1ccccc1 (stereo not given)	bIAP activator 2.3
CCOc1ccc(NC(=O)Nc2ccc3c(c2)N(C)C(=O)CS3)cc1	mIAP act 2.31
COc1ccc(NC(=O)Nc2ccc3c(c2)C(=O)N([C@H](C)CO)C[C@H](C)[C@@H](CN(C)C(=O)Nc2ccc(OC)cc2)O3)cc1	mIAP act 2.3 (no result: bIAP inh, bIAP activator)
CCc1noc(C)c1C(=O)Nc1ccc(Cl)c(S(=O)(=O)N2CCCCC2)c1	none (no result: bIAP inh, bIAP activator)
CCC1CCCCN1CCCNC(=O)CCC(=O)N1CCOc2ccccc21 (stereo not given)	none (no result: bIAP inh, bIAP activator)
O=C1/C(=C\c2cccc(O)c2)SC(=S)N1Cc1ccccc1	none (no result: bIAP inh, bIAP activator)
COc1cc(/C=C(\C#N)C(=O)Nc2cccc3ncccc23)ccc1O	hIAP inh 42
CC(C)(C)n1nnnc1CN1C2CCC1CC(NC(=O)Nc1ccccc1)C2 (stereo not given)	bIAP activator 2.2
N#C/C(=C\c1ccccc1Br)C(=O)NC1CC1	none (no result: bIAP inh, bIAP activator)
